For assay [1], the species on record is Cavia porcellus. The settings on record: 10 nM.
Assay [2] is filed under the species Cavia porcellus. The assay can be described thus: Inhibition of CaCl2-induced contraction in potassium-depolarized guinea pig ileal smooth muscle at 10 uM. Format: functional. Summed up:
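Guinea-pig ileum segments (2.5 cm) in high-K+ (45 mM KCl), Ca-free Krebs at 37 °C, gassed 95% O2/5% CO2, 1.5 g resting tension, isometric recording. CaCl2 raised bath Ca to 2.5 mM to give a sustained contracture. Compound at 1×10^-5 M in 0.5% DMSO/water added once contraction stabilised. Nifedipine 1×10^-8 M was the positive control. Mean ± SEM, n = animals.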

A short description of assay [3]: Inhibition of CaCl2-induced contraction in potassium depolarized-guinea pig ileal smooth muscle. Format: functional, Cavia porcellus.

For the compound `COC(=O)C1=C(C)NC(C)=C(C(=O)OC)C1c1ccccc1[N+](=O)[O-]`, in the assay listed under Cavia porcellus [1], the inhibition worked out at 48.1%.

On to `C=CCN(C1=CC(=O)c2ccccc21)C1CCc2ccccc21` (racemic), for which the inhibition in the assay filed under Cavia porcellus [2] came out at 20.9%.

In turn, `CC(=O)N(C1=CC(=O)c2ccccc21)C1CCc2ccccc21` (racemic) came in with an inhibition in the assay filed under Cavia porcellus [2] of 18.3%.

For the compound `O=C1C=C(NC2CCc3ccccc32)c2ccccc21` (racemic), the inhibition in the assay listed under Cavia porcellus [2] amounted to 30%.

In assay [3], `Cc1c(O)c2c(c(C)c1CCO)C(=O)C(C)(C)C2` [ONITIN] yielded an EC50 of 0.1 mM.

Regarding `Cc1c(O)c2c(c(C)c1CCO)C(=O)C(C)(O)C2` (stereo unspecified) [ONITISIN], the midpoint of the response in assay [3], the EC50, lay at 2 mM.

(Values after ChEMBL document CHEMBL1144674, “Synthesis and pharmacological activity of aminoindanone dimers and related compounds” (Bioorg Med Chem, 2008).)
